Assay type in all cases: ADME, organism-based
The subject of data set [1] is Rattus norvegicus. The experiment in a line: Distribution of radioactivity in kidney tissues of Sprague-Dawley rats after 15 min injecton by intravenously; 1.12-2.04. Conditions: in vivo, iv, 0.25 h.
The subject of data set [2] is Rattus norvegicus. The experiment in a line: Distribution of radioactivity in liver tissues of Sprague-Dawley rats after 5 min injecton by intravenously; 6.76-10.44. Conditions: in vivo, iv.
For data set [3], the system named is Rattus norvegicus. The experiment in a line: Distribution of radioactivity in liver tissues of Sprague-Dawley rats after 60 min injecton by intravenously; 0.75-1.14. Conditions: in vivo, iv, 1 h.
The test system of data set [4] is Rattus norvegicus. The experiment in a line: Distribution of radioactivity in kidney tissues of Sprague-Dawley rats after 5 min injecton by intravenously; 13.02-19.07. The conditions noted are these: in vivo, iv.
The test system of data set [5] is Rattus norvegicus. The experiment in a line: Distribution of radioactivity in kidney tissues of Sprague-Dawley rats after 60 min injecton by intravenously; 0.48-0.72. Conditions: in vivo, iv, 1 h.
Data set [6] concerns Rattus norvegicus. The experiment in a line: Distribution of radioactivity in liver tissues of Sprague-Dawley rats after 15 min injecton by intravenously; 4.01-4.81. The conditions noted are these: in vivo, iv, 0.25 h.
Data set [7] has as its system Rattus norvegicus. The experiment in a line: Distribution of radioactivity in lung tissues of Sprague-Dawley rats after 15 min injecton by intravenously; 0.4-0.54. The conditions noted are these: in vivo, iv, 0.25 h.
For data set [8], the system named is Rattus norvegicus. The experiment in a line: Distribution of radioactivity in lung tissues of Sprague-Dawley rats after 5 min injecton by intravenously; 0.47-0.56. The conditions noted are these: in vivo, iv.
For data set [9], the system named is Rattus norvegicus. The experiment in a line: Distribution of radioactivity in lung tissues of Sprague-Dawley rats after 60 min injecton by intravenously; 0.3-0.36. Conditions: in vivo, iv, 1 h.
For data set [10], the system named is Rattus norvegicus. The experiment in a line: Distribution of radioactivity in brain tissues of Sprague-Dawley rats after 60 min injecton by intravenously; 0.02-0.03. Conditions: in vivo, iv, 1 h. An outline of the steps: (§1)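 Female Sprague-Dawley rats, 10–12 weeks old (170–200 g), fed ad libitum. The ¹²⁵I-labelled agent was dissolved in minimal Me2SO, diluted with saline to a final 20% Me2SO, filtered (0.22 μm), and injected into a lateral tail vein under ether anaesthesia. Tissues were counted against samples of the injected solution and expressed as % injected dose/g (mean, range). Brain/blood ratio is from the means.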

Data set [11] concerns Rattus norvegicus. The experiment in a line: Distribution of radioactivity in heart tissues of Sprague-Dawley rats after 60 min injecton by intravenously; 0.19-0.23. The conditions noted are these: in vivo, iv, 1 h.
Data set [12] deals with Rattus norvegicus. The experiment in a line: Distribution of radioactivity in blood tissues of Sprague-Dawley rats after 60 min injecton by intravenously; 0.25-0.32. Conditions: in vivo, iv, 1 h. In outline: as §1
In data set [13] the test system is Rattus norvegicus. The experiment in a line: Distribution of radioactivity in brain tissues of Sprague-Dawley rats after 15 min injecton by intravenously; 0.03-0.03. The conditions noted are these: in vivo, iv, 0.25 h. An outline of the steps: as §1
In data set [14] the test system is Rattus norvegicus. The experiment in a line: Distribution of radioactivity in heart tissues of Sprague-Dawley rats after 15 min injecton by intravenously; 0.24-0.28. Conditions: in vivo, iv, 0.25 h. An outline of the steps: as §1
The test system of data set [15] is Rattus norvegicus. The experiment in a line: Distribution of radioactivity in blood tissues of Sprague-Dawley rats after 15 min injecton by intravenously; 0.35-0.37. Conditions: in vivo, iv, 0.25 h. In outline: as §1
In data set [16] the test system is Rattus norvegicus. The experiment in a line: Distribution of radioactivity in blood tissues of Sprague-Dawley rats after 5 min injecton by intravenously; 0.34-0.48. The conditions noted are these: in vivo, iv. In outline:
as §1

In data set [17] the test system is Rattus norvegicus. The experiment in a line: Distribution of radioactivity in heart tissues of Sprague-Dawley rats after 5 min injecton by intravenously; 0.24-0.29. Conditions: in vivo, iv.
The subject of data set [18] is Rattus norvegicus. The experiment in a line: Distribution of radioactivity in brain tissues of Sprague-Dawley rats after 5 min injecton by intravenously; 0.02-0.03. Conditions: in vivo, iv. In outline:
as §1

In the case of `C[n+]1cccc(C(=O)NCCc2ccc([125I])cc2)c1`, the Distribution in data set [1] is given as 1.46%; in [2] it was 8.03%; in [3] it was 0.93%; in data set [4], 16.46%; in data set [5] it was 0.56%; in data set [6], 4.33%. Moreover, the Distribution in data set [7] is on record as 0.47%; in [8], 0.47%; in [9], 0.32%; in data set [10] it was 0.02%; in data set [11] it was 0.2%; in data set [12], 0.27%. The Distribution in data set [13] worked out at 0.03%; in [14] it was 0.26%; in [15], 0.36%; in [16], 0.39%; in [17], 0.25%; in data set [18], 0.03%.
